According to ChEMBL document CHEMBL1142519, “Synthesis and antiprotozoal activity of cationic 2-phenylbenzofurans” (J Med Chem, 2008):
The source made the active and inactive calls. The rule behind the calls is not given here.

What was measured:
[1] = Selectivity index, ratio of IC50 for rat L6 cells to IC50 for Trypanosoma brucei rhodesiense STIB 900; assay type: toxicity, cell-based; conditions: read-out: Ratio IC50
Summary of the method: (§1)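 Ratio of the L6 rat myoblast cytotoxicity IC50 to the IC50 against the parasite named in the line. Each IC50 is the average of duplicate determinations.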

[2] = Selectivity index, ratio of IC50 for rat L6 cells to IC50 for chloroquine-resistant Plasmodium falciparum K1; assay type: toxicity, cell-based; conditions: read-out: Ratio IC50; summary of the method: as §1
L6 = assay: Cytotoxicity against rat L6 cells; assay type: cell-based
Summary of the method: (§2)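 IC50 values in µM, each the average of duplicate determinations. Parasites were T. b. rhodesiense STIB900 and axenic amastigotes of L. donovani MHOM/SD/62/1S-CL2D. Cytotoxicity was run on rat L6 myoblast cells.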

Leishmania donovani = assay: Antileishmanial activity against Leishmania donovani MHOM/SD/62/1S-CL2D axenic amastigotes; assay type: functional, organism-based; summary of the method: as §2
Plasmodium falciparum = assay: Antiplasmodial activity against chloroquine-resistant Plasmodium falciparum K1; assay type: functional, organism-based
Summary of the method: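 In vitro IC50 against chloroquine-resistant P. falciparum K1, reported as the average of duplicate determinations.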

[3] = Selectivity index, ratio of IC50 for rat L6 cells to IC50 for Leishmania donovani MHOM/SD/62/1S-CL2D; assay type: toxicity, cell-based; conditions: read-out: Ratio IC50; summary of the method: as §1
[4] = tested on: Trypanosoma brucei rhodesiense; assay: Antitrypanosomal activity against Trypanosoma brucei rhodesiense STIB 900 bloodstream trypomastigotes; assay type: functional, organism-based; summary of the method: as §2
[5] = tested on: Trypanosoma brucei rhodesiense; assay: Antitrypanosomal activity against Trypanosoma brucei rhodesiense STIB 900 infected acute mouse model assessed as survival time at 5 mg/kg, ip administered daily for 4 days; assay type: functional; conditions: route intraperitoneal
Summary of the method: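 STIB900 acute mouse model of T. b. rhodesiense infection, with intraperitoneal dosing. Read-out is the average days of survival of treated mice. Cures are counted as mice that survive and stay parasite-free for 60 days.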

[6] = tested on: Trypanosoma brucei rhodesiense; assay: Antitrypanosomal activity against Trypanosoma brucei rhodesiense STIB 900 infected acute mouse model assessed as cured mouse at 5 mg/kg, ip daily for 4 days; assay type: functional, organism-based; parameters: dose 5 mg/kg
Summary of the method: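 STIB900 acute mouse model of trypanosomiasis with intraperitoneal dosing. The regimens were daily for 4 days at 20, 5 or 1 mg/kg, or a single 10 mg/kg dose. A cure is a mouse that survives and is parasite-free for 60 days. Average days of survival are also recorded.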

SMILES | selectivity ratio [1] | selectivity ratio [2] | IC50 (L6) | IC50 (Leishmania donovani) | IC50 (Plasmodium falciparum) | selectivity ratio [3] | IC50 [4] | Survival [5] | Activity [6]
COc1ccc(C(=N)NC(C)C)cc1-c1cc2ccc(C(=N)NC(C)C)cc2o1 | > 188 | > 597 | > 175 µM | 54 µM | 293 nM | > 3 | 929 nM |  | 
c1ccc2[nH]c(-c3ccc(-c4cc5cc(C6=NCCN6)ccc5o4)cc3)nc2c1 | 260 | 972 | 59.3 µM | > 100 µM | 61 nM | < 0.6 | 228 nM |  | 
COc1cc(C2=NCCN2)ccc1-c1cc2ccc(C3=NCCN3)cc2o1 | 90 | 57 | 4.4 µM | > 100 µM | 77 nM | < 0.04 | 49 nM | 7 days | inactive
CC(C)NC(=N)c1ccc(O)c(-c2cc3ccc(C(=N)NC(C)C)cc3o2)c1 | > 37 | > 294 | > 187 µM | > 100 µM | 636 nM |  | 5100 nM |  | 
CC(C)NC(=N)c1cccc(-c2cc3ccc(C(=N)NC(C)C)cc3o2)c1 | > 375 | > 3390 | > 200 µM | 24 µM | 59 nM | > 8 | 534 nM |  | 
COc1cc(C(=N)NC(C)C)ccc1-c1cc2cc(C(=N)NC(C)C)ccc2o1 | 1330 | 4900 | 98.1 µM | 1.5 µM | 20 nM | 67 | 74 nM | >39 days | inactive
COc1cc(C(=N)N)ccc1-c1cc2cc(C(=N)N)ccc2o1 | 52300 | 52300 | 157 µM | 2 µM | 3 nM | 80 | 3 nM | >47 days | 
COc1cc(C2=NCCN2)ccc1-c1cc2cc(C3=NCCN3)ccc2o1 | 30 | 239 | 7.4 µM | 60 µM | 31 nM | 0.1 | 247 nM |  | 
Oc1ccc(C2=NCCN2)cc1-c1cc2cc(C3=NCCN3)ccc2o1 | > 877 | > 8650 | > 199 µM | 57 µM | 23 nM | 4 | 227 nM |  | 
N=C(N)c1ccc(OCCCCCOc2ccc(C(=N)N)cc2)cc1 [PENTAMIDINE] |  |  |  | 1.8 µM |  |  |  | >45 days | 
c1cc(C2=NCCN2)cc(-c2cc3ccc(C4=NCCN4)cc3o2)c1 | 38 | 62 | 12.8 µM | > 100 µM | 205 nM | 0.1 | 333 nM |  | 
Oc1ccc(C2=NCCN2)cc1-c1cc2ccc(C3=NCCN3)cc2o1 | > 2280 | > 1840 | > 189 µM | 35 µM | 103 nM | > 6 | 83 nM | 14 days | inactive
CC(C)NC(=N)c1cccc(-c2cc3cc(C(=N)NC(C)C)ccc3o2)c1 | > 421 | > 601 | > 199 µM | 13 µM | 331 nM | > 15 | 473 nM |  | 
N=C(N)c1ccc(O)c(-c2cc3ccc(C(=N)N)cc3o2)c1 | 5660 | 434 | 164 µM | 41 µM | 378 nM | 4 | 29 nM | >36 days | 
COc1cc(C(=N)NC(C)C)ccc1-c1cc2ccc(C(=N)NC(C)C)cc2o1 | > 3350 | > 879 | > 181 µM | 32 µM | 206 nM | > 6 | 54 nM | >38 days | 
c1ccc2[nH]c(-c3ccc4oc(-c5ccc(C6=NCCN6)cc5)cc4c3)nc2c1 | 50 | 153 | 6.1 µM | 5.7 µM | 40 nM | 1 | 122 nM | 11 days | inactive
COc1ccc(C(=N)N)cc1-c1cc2cc(C(=N)N)ccc2o1 | 89500 | 4480 | 179 µM | 5.7 µM | 40 nM | 31 | 2 nM | >57 days | 

SMILES | selectivity ratio [1] | selectivity ratio [2] | IC50 (L6) | IC50 (Leishmania donovani) | IC50 (Plasmodium falciparum) | selectivity ratio [3] | IC50 [4] | Survival [5] | Activity [6]
COc1cc(C(=N)NC(C)C)cc2cc(-c3ccc(C(=N)NC(C)C)cc3)oc12 | > 2110 | > 3960 | > 190 µM | 15 µM | 48 nM | > 12 | 90 nM |  | 
c1c[nH]c(-c2ccc(-c3cc4cc(-c5ncc[nH]5)ccc4o3)cc2)n1 | 5 | 100 | 3.3 µM | > 100 µM | 33 nM | < 0.03 | 606 nM |  | 
CC(C)NC(=N)c1ccc(O)c(-c2cc3cc(C(=N)NC(C)C)ccc3o2)c1 | > 179 | > 349 | > 180 µM | 40 µM | 516 nM | > 5 | 1000 nM |  | 
COc1ccc(C2=NCCN2)cc1-c1cc2cc(C3=NCCN3)ccc2o1 | 1140 | 474 | 30.8 µM | > 50 µM | 65 nM | < 0.6 | 27 nM | 8.5 days | inactive
COc1ccc(C(=N)N)cc1-c1cc2ccc(C(=N)N)cc2o1 | 11600 | 7110 | 128 µM | 3.6 µM | 18 nM | 36 | 11 nM | >48 days | 
COc1ccc(C(=N)NC(C)C)cc1-c1cc2cc(C(=N)NC(C)C)ccc2o1 | > 1160 | > 716 | > 179 µM | 25 µM | 250 nM | > 7 | 155 nM |  | 
c1ccc2[nH]c(-c3ccc(-c4cc5cc(-c6nc7ccccc7[nH]6)ccc5o4)cc3)nc2c1 | 27 | 216 | 6.7 µM | > 100 µM | 31 nM | 0.1 | 249 nM | 5.5 days | inactive
Oc1cc(C2=NCCN2)ccc1-c1cc2ccc(C3=NCCN3)cc2o1 | > 17500 | > 1970 | > 193 µM | 13 µM | 98 nM | > 15 | 11 nM | 23 days | inactive
N=C(N)c1cccc(-c2cc3ccc(C(=N)N)cc3o2)c1 | 6240 | 32800 | 131 µM | 14 µM | 4 nM | 9 | 21 nM | 33 days | inactive
N=C(N)c1cccc(-c2cc3cc(C(=N)N)ccc3o2)c1 | 883 | 1120 | 21.2 µM | 5.8 µM | 19 nM | 4 | 24 nM |  | 
COc1cc(C(=N)N)ccc1-c1cc2ccc(C(=N)N)cc2o1 | 36000 | 5400 | 108 µM | 3.7 µM | 20 nM | 29 | 3 nM | >34.5 days | 
C[C@@H]1CC[C@H]2[C@@H](C)C(=O)O[C@@H]3O[C@@]4(C)CC[C@@H]1[C@]32OO4 [ARTEMISININ] |  | 75000 |  |  |  |  |  |  | 
CC(C)NC(=N)c1ccc(-c2cc3ccc(C(=N)NC(C)C)cc3o2)cc1 | > 1340 | > 13300 | > 199 µM | 12 µM | 15 nM | > 17 | 148 nM | >38.5 days | 
c1cc(C2=NCCN2)cc(-c2cc3cc(C4=NCCN4)ccc3o2)c1 | 435 | 446 | 33.9 µM | 24 µM | 76 nM | 1.5 | 78 nM |  | 
c1cc(-c2cc3ccc(C4=NCCN4)cc3o2)ccc1C1=NCCN1 | 14 | 41 | 4.5 µM | > 50 µM | 109 nM | < 0.1 | 319 nM |  | 
N=C(N)c1ccc(-c2cc3ccc(C(=N)N)cc3o2)c(O)c1 | > 55200 | > 3160 | > 221 µM | 29 µM | 70 nM | > 8 | 4 nM | >39 days | 
